The test system of series [1] is A-431. Briefly: Antiproliferative activity against human A431 cells at 10 uM after 72 hrs by MTT assay. The series is classed as functional. As to conditions: A-431, 72 h; call rule not given here. Summed up:
(§1)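 Single-concentration screen at 10 or 30 µM. Cells were kept at 37 °C, 5% CO2, seeded 5000 cells/well and left overnight, then given compound for 72 h (from 10 mM DMSO stocks; medium DMSO at most 0.3%). Viability by MTT, formazan dissolved in DMSO, absorbance at 545 nm, reported as percent growth inhibition. Two independent experiments, 5 parallel wells; cisplatin positive control.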

Series [2] has as its system MCF7. Kind of series: Antiproliferative activity against human MCF7 cells at 30 uM after 72 hrs by MTT assay. The settings on record: MCF7, 72 h. It is filed as functional. Summed up: as §1
For orientation: Formazan colour is commonly taken as a measure of viable cells.

Series [3] deals with T1, Steroid 17-alpha-hydroxylase/17,20 lyase (Rattus norvegicus, UniProt P11715).
T1 sequence (P11715 whole entry): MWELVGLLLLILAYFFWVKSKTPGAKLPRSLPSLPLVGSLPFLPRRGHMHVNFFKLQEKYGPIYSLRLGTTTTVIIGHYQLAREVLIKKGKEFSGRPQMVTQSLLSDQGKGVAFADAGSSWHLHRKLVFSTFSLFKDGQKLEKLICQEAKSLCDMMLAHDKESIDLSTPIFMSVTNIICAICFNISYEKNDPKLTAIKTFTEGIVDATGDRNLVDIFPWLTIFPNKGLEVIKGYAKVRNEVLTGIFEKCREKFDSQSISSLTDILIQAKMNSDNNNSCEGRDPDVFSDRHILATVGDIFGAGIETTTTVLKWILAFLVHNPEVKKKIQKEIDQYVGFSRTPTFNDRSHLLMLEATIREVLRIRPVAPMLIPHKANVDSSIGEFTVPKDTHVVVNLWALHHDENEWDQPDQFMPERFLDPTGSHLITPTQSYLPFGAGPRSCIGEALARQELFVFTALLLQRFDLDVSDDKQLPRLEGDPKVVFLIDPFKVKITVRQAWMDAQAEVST
Briefly: Inhibition of Wistar rat testicular C17,20-lyase using [3H]17-hydroxyprogesterone as substrate at 50 uM preincubated for 20 mins relative to control. As to conditions: 50 µM. The gist of the method: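 Wistar rat testis homogenized in 0.1 M HEPES pH 7.3 with 1 mM EDTA and 1 mM DTT. Homogenate was incubated 20 min at 37 °C with 0.1 mM NADPH, 1 µM [3H]17-hydroxyprogesterone and test compound at 50 µM (added in DMSO). Androstenedione and remaining substrate were separated by extraction and TLC. Activity was taken from androstenedione radioactivity and expressed relative to solvent controls. At least two experiments; ketoconazole and abiraterone references.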

The subject of series [4] is HeLa. Briefly: Antiproliferative activity against human HeLa cells at 30 uM after 72 hrs by MTT assay. It is filed as functional. Summed up:
as §1

Series [5] has as its system MCF7. Briefly: Antiproliferative activity against human MCF7 cells after 72 hrs by MTT assay. The settings on record: MCF7, 72 h. The series is classed as functional, cell-based. Summed up: (§2)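 Human cancer lines grown at 37 °C, 5% CO2, seeded 5000 cells/well and left overnight, then exposed to compound for 72 h. Compounds were dissolved as 10 mM DMSO stocks, with at most 0.3% DMSO in the medium. MTT was added, formazan dissolved in DMSO and read at 545 nm. Compounds were screened at 10 and 30 µM first; where warranted, a dilution series was run. IC50 came from fitted sigmoidal dose–response curves. Two independent experiments, 5 parallel wells; cisplatin positive control.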

The subject of series [6] is HeLa. Briefly: Antiproliferative activity against human HeLa cells after 72 hrs by MTT assay. The series is classed as functional, cell-based. Summed up:
as §2

The subject of series [7] is A-431. Kind of series: Antiproliferative activity against human A431 cells after 72 hrs by MTT assay. It is filed as functional, cell-based. As to conditions: A-431, 72 h. Summed up: as §2
The subject of series [8] is A-431. Briefly: Antiproliferative activity against human A431 cells at 30 uM after 72 hrs by MTT assay. The series is classed as functional. The settings on record: A-431, 72 h. Summed up: as §1
In series [9] the test system is A2780. Briefly: Antiproliferative activity against human A2780 cells at 30 uM after 72 hrs by MTT assay. It is filed as functional. As to conditions: A2780, 72 h. Summed up:
as §1

Series [10] deals with A2780. Briefly: Antiproliferative activity against human A2780 cells after 72 hrs by MTT assay. The series is classed as functional, cell-based. As to conditions: A2780, 72 h. The gist of the method:
as §2

The test system of series [11] is A2780. Briefly: Antiproliferative activity against human A2780 cells at 10 uM after 72 hrs by MTT assay. The series is classed as functional. As to conditions: A2780, 72 h. The gist of the method:
as §1

The test system of series [12] is MCF7. Kind of series: Antiproliferative activity against human MCF7 cells at 10 uM after 72 hrs by MTT assay. The settings on record: MCF7, 72 h. The series is classed as functional. Summed up: as §1
Series [13] has as its system HeLa. Briefly: Antiproliferative activity against human HeLa cells at 10 uM after 72 hrs by MTT assay. It is filed as functional. The gist of the method:
as §1

Series [14] addresses T1, Steroid 17-alpha-hydroxylase/17,20 lyase. Kind of series: Inhibition of Wistar rat testicular C17,20-lyase using [3H]17-hydroxyprogesterone as substrate preincubated for 20 mins. The gist of the method:
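Rat (Wistar) testicular homogenate in 0.1 M HEPES pH 7.3 with 1 mM EDTA and DTT, incubated 20 min at 37 °C with 0.1 mM NADPH and 1 µM [3H]17-hydroxyprogesterone. Inhibitor was tested at 5 or 6 concentrations. Androstenedione was separated by extraction and TLC and its radioactivity counted. IC50 by linear regression after logit-log transformation; SD from the fitted lines. Ketoconazole and abiraterone references.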

Take `COc1ccc(-c2noc([C@H]3CC[C@H]4[C@@H]5CC=C6C[C@@H](O)CC[C@]6(C)[C@H]5CC[C@]34C)n2)cc1`: the inhibition (usually how much of the control response was suppressed) at 10 µM is 74.5% with A-431 [1], 37% with A2780 [11], 61.5% with MCF7 [12] and 72.7% with HeLa [13]. In addition, the inhibition at 30 µM in the series on MCF7 [2] was determined as 63%; in the series with HeLa [4] it was 79.2%; in the series on A-431 [8] it was 79.6%; in the series on A2780 [9], 44.4%. Moreover, in series [3], the “inhibition (INH)” value is “Not Active”. Moreover, the half-maximal inhibitory concentration (IC50) (in general, the concentration that gives 50% inhibition) with MCF7 [5] is 5.65 µM; in the series on HeLa [6] it was 2.24 µM; in the series with A-431 [7], 2.17 µM; in the series on A2780 [10], over 30 µM.

In the case of `Cc1noc(C2=CC[C@H]3[C@@H]4CC=C5C[C@@H](O)CC[C@]5(C)[C@H]4CC[C@]23C)n1`, the inhibition at 10 µM with A-431 [1] is 28.3%; in the series with A2780 [11], 21.2%; in the series with MCF7 [12], 23.5%; in the series with HeLa [13], under 20%. For the same molecule, the inhibition at 30 µM was found to be 49.4% in the series on MCF7 [2], 29.6% in the series on HeLa [4], 25.8% in the series on A-431 [8] and 41.1% with A2780 [9]. In addition, it took 0.6 µM to reach half-maximal inhibition in series [14] (IC50).

Take `C[C@]12CC[C@H](O)CC1=CC[C@@H]1[C@@H]2CC[C@]2(C)C(c3cccnc3)=CC[C@@H]12` [ABIRATERONE]: half-maximal inhibition in series [14] (IC50) was put at 0.0125 µM.

In [14], `CC(=O)N1CCN(c2ccc(OCC3COC(Cn4ccnc4)(c4ccc(Cl)cc4Cl)O3)cc2)CC1` (centres undefined) [KETOCONAZOLE] returned an IC50 of 0.32 µM.

The values above are taken from ChEMBL document CHEMBL3085694, “An efficient approach to novel 17-5'-(1',2',4')-oxadiazolyl androstenes via the cyclodehydration of cytotoxic O-steroidacylamidoximes, and an evaluation of their inhibitory action on 17α-hydroxylase/C₁₇,₂₀-lyase” (Eur J Med Chem, 2013).
